Laboratory results reported in ChEMBL document CHEMBL4689842, “EUbOPEN Chemogenomics Library wave 1” (2021).

Tested on: Fibroblast
Assay: Multiplex assay against human fibroblast
Assay type: toxicity, cell-based
Procedure, shortened: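 Compound was added to live cells that had been stained at seeding with Hoechst33342, BioTracker Green Microtubule Cytoskeleton Dye, MitoTracker Red and Annexin V Alexa Fluor 680, and imaging followed on a CQ1 microscope at 37°C and 5% CO2. CellPathfinder machine-learning gating divided cells into Hoechst high-intensity objects or normal cells, normal cells into healthy, pyknosed or fragmented nuclei, and pyknosed cells into mitotic or apoptotic. Tubulin, mitochondrial-mass and membrane-permeability phenotypes are per cents of healthy-nucleus cells.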

[1] = 12 h, 1 µM, compound concentration 1 uM, replicate 1
[2] = 12 h, 1 µM, compound concentration 1 uM, replicate 2
[3] = 12 h, 10 µM, compound concentration 10 uM, replicate 1
[4] = 12 h, 10 µM, compound concentration 10 uM, replicate 2
[5] = 24 h, 1 µM, compound concentration 1 uM, replicate 1
[6] = 24 h, 1 µM, compound concentration 1 uM, replicate 2
[7] = 24 h, 10 µM, compound concentration 10 uM, replicate 1
[8] = 24 h, 10 µM, compound concentration 10 uM, replicate 2
[9] = 48 h, 1 µM, compound concentration 1 uM, replicate 1
[10] = 48 h, 1 µM, compound concentration 1 uM, replicate 2
[11] = 48 h, 10 µM, compound concentration 10 uM, replicate 1
[12] = 48 h, 10 µM, compound concentration 10 uM, replicate 2

For `CCN1CCN(Cc2ccc(Nc3ncc(F)c(-c4cc(F)c5nc(C)n(C(C)C)c5c4)n3)nc2)CC1.CS(=O)(=O)O`, the “Population Apoptotic (%)” value [1] was 75%, the “Population Fragmented Nuclei (%)” value [1] was 39% and the “Population Healthy Nuclei (%)” value [1] was 40%. For the same molecule, the “Population Hoechst High Intensity Objects (%)” value [1] was 15%, the “Population Membrane Permeable-Phenotype (%)” value [1] was 17% and the “Population Mitochondria Different-Phenotype (%)” value [1] was 21%. The “Population Mitotic Cells (%)” value [1] was 25%, the “Population Normal (%)” value [1] was 84% and the “Population Pyknosed Nuclei (%)” value [1] was 20%. The “Population Tubulin-Different-Phenotype (%)” value [1] was 57%, the “Total Cell Count” value [1] was 187 and the “Population Apoptotic (%)” value [2] was 40%. The “Population Fragmented Nuclei (%)” value [2] was 17%, the “Population Healthy Nuclei (%)” value [2] was 67% and the “Population Hoechst High Intensity Objects (%)” value [2] was 6%. For the same molecule, the “Population Membrane Permeable-Phenotype (%)” value [2] was 8%, the “Population Mitochondria Different-Phenotype (%)” value [2] was 91% and the “Population Mitotic Cells (%)” value [2] was 60%. The “Population Normal (%)” value [2] was 93%, the “Population Pyknosed Nuclei (%)” value [2] was 14% and the “Population Tubulin-Different-Phenotype (%)” value [2] was 97%. For the same molecule, the “Total Cell Count” value [2] was 73, the “Population Apoptotic (%)” value [3] was 63% and the “Population Fragmented Nuclei (%)” value [3] was 40%. For the same molecule, the “Population Healthy Nuclei (%)” value [3] was 13%, the “Population Hoechst High Intensity Objects (%)” value [3] was 17% and the “Population Membrane Permeable-Phenotype (%)” value [3] was 52%. The “Population Mitochondria Different-Phenotype (%)” value [3] was 5%, the “Population Mitotic Cells (%)” value [3] was 36% and the “Population Normal (%)” value [3] was 82%. The “Population Pyknosed Nuclei (%)” value [3] was 46%, the “Population Tubulin-Different-Phenotype (%)” value [3] was 47% and the “Total Cell Count” value [3] was 158. For the same molecule, the “Population Apoptotic (%)” value [4] was 83%, the “Population Fragmented Nuclei (%)” value [4] was 32% and the “Population Healthy Nuclei (%)” value [4] was 22%. The “Population Hoechst High Intensity Objects (%)” value [4] was 9%, the “Population Membrane Permeable-Phenotype (%)” value [4] was 88% and the “Population Mitochondria Different-Phenotype (%)” value [4] was 94%. The “Population Mitotic Cells (%)” value [4] was 16%, the “Population Normal (%)” value [4] was 90% and the “Population Pyknosed Nuclei (%)” value [4] was 45%. The “Population Tubulin-Different-Phenotype (%)” value [4] was 100%, the “Total Cell Count” value [4] was 88 and the “Population Apoptotic (%)” value [5] was 44%. For the same molecule, the “Population Fragmented Nuclei (%)” value [5] was 39%, the “Population Healthy Nuclei (%)” value [5] was 45% and the “Population Hoechst High Intensity Objects (%)” value [5] was 21%. The “Population Membrane Permeable-Phenotype (%)” value [5] was 15%, the “Population Mitochondria Different-Phenotype (%)” value [5] was 8% and the “Population Mitotic Cells (%)” value [5] was 55%. The “Population Normal (%)” value [5] was 78%, the “Population Pyknosed Nuclei (%)” value [5] was 15% and the “Population Tubulin-Different-Phenotype (%)” value [5] was 69%. The “Total Cell Count” value [5] was 240, the “Population Apoptotic (%)” value [6] was 58% and the “Population Fragmented Nuclei (%)” value [6] was 20%. For the same molecule, the “Population Healthy Nuclei (%)” value [6] was 61%, the “Population Hoechst High Intensity Objects (%)” value [6] was 10% and the “Population Membrane Permeable-Phenotype (%)” value [6] was 21%. The “Population Mitochondria Different-Phenotype (%)” value [6] was 85%, the “Population Mitotic Cells (%)” value [6] was 41% and the “Population Normal (%)” value [6] was 89%. For the same molecule, the “Population Pyknosed Nuclei (%)” value [6] was 17%, the “Population Tubulin-Different-Phenotype (%)” value [6] was 87% and the “Total Cell Count” value [6] was 75. For the same molecule, the “Population Apoptotic (%)” value [7] was 80%, the “Population Fragmented Nuclei (%)” value [7] was 45% and the “Population Healthy Nuclei (%)” value [7] was 16%. The “Population Hoechst High Intensity Objects (%)” value [7] was 25%, the “Population Membrane Permeable-Phenotype (%)” value [7] was 46% and the “Population Mitochondria Different-Phenotype (%)” value [7] was 0%. For the same molecule, the “Population Mitotic Cells (%)” value [7] was 20%, the “Population Normal (%)” value [7] was 74% and the “Population Pyknosed Nuclei (%)” value [7] was 38%. For the same molecule, the “Population Tubulin-Different-Phenotype (%)” value [7] was 53%, the “Total Cell Count” value [7] was 122 and the “Population Apoptotic (%)” value [8] was 97%. The “Population Fragmented Nuclei (%)” value [8] was 27%, the “Population Healthy Nuclei (%)” value [8] was 13% and the “Population Hoechst High Intensity Objects (%)” value [8] was 20%. The “Population Membrane Permeable-Phenotype (%)” value [8] was 100%, the “Population Mitochondria Different-Phenotype (%)” value [8] was 87% and the “Population Mitotic Cells (%)” value [8] was 2%. For the same molecule, the “Population Normal (%)” value [8] was 79%, the “Population Pyknosed Nuclei (%)” value [8] was 59% and the “Population Tubulin-Different-Phenotype (%)” value [8] was 100%. For the same molecule, the “Total Cell Count” value [8] was 74, the “Population Apoptotic (%)” value [9] was 56% and the “Population Fragmented Nuclei (%)” value [9] was 43%. For the same molecule, the “Population Healthy Nuclei (%)” value [9] was 41%, the “Population Hoechst High Intensity Objects (%)” value [9] was 37% and the “Population Membrane Permeable-Phenotype (%)” value [9] was 6%. For the same molecule, the “Population Mitochondria Different-Phenotype (%)” value [9] was 12%, the “Population Mitotic Cells (%)” value [9] was 43% and the “Population Normal (%)” value [9] was 62%. The “Population Pyknosed Nuclei (%)” value [9] was 15%, the “Population Tubulin-Different-Phenotype (%)” value [9] was 69% and the “Total Cell Count” value [9] was 246. For the same molecule, the “Population Apoptotic (%)” value [10] was 75%, the “Population Fragmented Nuclei (%)” value [10] was 53% and the “Population Healthy Nuclei (%)” value [10] was 43%. The “Population Hoechst High Intensity Objects (%)” value [10] was 16%, the “Population Membrane Permeable-Phenotype (%)” value [10] was 10% and the “Population Mitochondria Different-Phenotype (%)” value [10] was 5%. For the same molecule, the “Population Mitotic Cells (%)” value [10] was 25%, the “Population Normal (%)” value [10] was 83% and the “Population Pyknosed Nuclei (%)” value [10] was 2%. The “Population Tubulin-Different-Phenotype (%)” value [10] was 61%, the “Total Cell Count” value [10] was 199 and the “Population Apoptotic (%)” value [11] was 100%. The “Population Fragmented Nuclei (%)” value [11] was 69%, the “Population Healthy Nuclei (%)” value [11] was 20% and the “Population Hoechst High Intensity Objects (%)” value [11] was 33%. The “Population Membrane Permeable-Phenotype (%)” value [11] was 41%, the “Population Mitochondria Different-Phenotype (%)” value [11] was 5% and the “Population Mitotic Cells (%)” value [11] was 0%. The “Population Normal (%)” value [11] was 66%, the “Population Pyknosed Nuclei (%)” value [11] was 9% and the “Population Tubulin-Different-Phenotype (%)” value [11] was 76%. For the same molecule, the “Total Cell Count” value [11] was 123, the “Population Apoptotic (%)” value [12] was 77% and the “Population Fragmented Nuclei (%)” value [12] was 35%. For the same molecule, the “Population Healthy Nuclei (%)” value [12] was 50%, the “Population Hoechst High Intensity Objects (%)” value [12] was 53% and the “Population Membrane Permeable-Phenotype (%)” value [12] was 23%. For the same molecule, the “Population Mitochondria Different-Phenotype (%)” value [12] was 38%, the “Population Mitotic Cells (%)” value [12] was 22% and the “Population Normal (%)” value [12] was 46%. The “Population Pyknosed Nuclei (%)” value [12] was 13%, the “Population Tubulin-Different-Phenotype (%)” value [12] was 52% and the “Total Cell Count” value [12] was 145.
